Test results taken from ChEMBL document CHEMBL3102701, “Polyandric acid A, a clerodane diterpenoid from the Australian medicinal plant Dodonaea polyandra, attenuates pro-inflammatory cytokine secretion in vitro and in vivo” (J Nat Prod, 2014).
The source made the active and inactive calls. The rule behind the calls is not given here.

What was measured:
[1] = test system: THP-1; experiment: Antiinflammatory activity in human THP1 cells assessed as inhibition of TPA/ionomycin-induced extracellular IL-1beta level at 5 uM incubated 1 hr prior to TPA/ionomycin challenge measured after 24 hrs by ELISA; format: functional, cell-based
In short: (§1)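 THP-1 monocytes (100 000/well) in RPMI-1640 preincubated 1 h with test agent, ethanol ≤0.05%. Stimulated with TPA 40 ng/mL/ionomycin 1 μM (final) for 24 h at 37 °C, 5% CO2. Supernatant kept for extracellular cytokines. Washed cells were lysed in ice-cold RIPA with protease inhibitors for intracellular IL-1β and pro-IL-1β. ELISA read-out; n = 6.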

[2] = test system: THP-1; experiment: Antiinflammatory activity in human THP1 cells assessed as inhibition of TPA/ionomycin-induced intracellular IL-1beta level at 5 uM incubated 1 hr prior to TPA/ionomycin challenge measured after 24 hrs by ELISA; format: functional, cell-based; in short: as §1
[3] = test system: THP-1; experiment: Antiinflammatory activity in human THP1 cells assessed as inhibition of TPA/ionomycin-induced intracellular proIL-1beta level at 5 uM incubated 1 hr prior to TPA/ionomycin challenge measured after 24 hrs by ELISA; format: functional, cell-based; in short: as §1
[4] = test system: THP-1; experiment: Antiinflammatory activity in human THP1 cells assessed as inhibition of TPA/ionomycin-induced extracellular TNF-alpha production at 5 uM incubated 1 hr prior to TPA/ionomycin challenge measured after 24 hrs by ELISA; format: functional, cell-based; in short: as §1
[5] = Antiinflammatory activity in human NHEK cells assessed as inhibition of TPA/ionomycin-induced extracellular IL-6 production at 30 uM incubated for 1 hr prior to TPA/ionomycin challenge measured after 6 hrs by ELISA; format: functional
In short: (§2)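 Primary neonatal keratinocytes (passage ≤3) seeded at 10 000/well for 18 h at 37 °C, 5% CO2, then given fresh medium. Preincubated 1 h with test agent, then stimulated with TPA 40 ng/mL/ionomycin 1 μM. Supernatants taken at 6 and 24 h, centrifuged and stored at −80 °C. Extracellular cytokines measured by ELISA; means ± SEM, n = 6.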

[6] = test system: neonatal human epidermal keratinocytes (Homo sapiens); experiment: Antiinflammatory activity in human NHEK cells assessed as inhibition of TPA/ionomycin-induced IL-8 production at 0.3 to 30 uM incubated for 1 hr prior to TPA/ionomycin challenge measured after 6 to 24 hrs by ELISA
[7] = test system: RAW264.7; experiment: Antiinflammatory activity in mouse RAW264.7 cells assessed as inhibition of LPS-induced NO production at 3 to 30 uM incubated for 1 hr prior to LPS-challenge measured after 24 hrs by Greiss assay; format: functional, cell-based
In short: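 RAW264.7 macrophages (100 000/well) in DMEM preincubated 1 h with test agent at 3 or 30 μM. Stimulated with LPS 1 μg/mL final for 24 h at 37 °C, 5% CO2. Supernatant nitrite measured by Griess reaction (sulfanilic acid and N-naphthylethylenediamine in 5% HCl, 10 min at 37 °C). A540 read against a sodium nitrite standard curve; n = 8.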

[8] = test system: Mus musculus; experiment: Antiinflammatory activity in Balb/C chronic mouse ear edema model assessed as reduction in TPA-induced edema at 0.9 umol/ear administered topically, bid from day 7 to day 10 measured every day during compound administration relative to control; format: functional; set-up: scale not given: the % may be the effect or the level left
In short: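 Male Balb/C mice, 7–9 weeks old, acclimated at least 4 days. 20 μL TPA (125 μg/mL) was applied to inner and outer surfaces of both ears on alternate days from day 0. Test agent at 0.9 μmol/ear in 20 μL ethanol was applied topically to both ears morning and afternoon on days 7–9, with one more dose on day 10 morning. Ear thickness was read with a digital micrometer on days 0–4 and 7–10; means ± SEM, n ≥ 6.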

[9] = test system: Mus musculus; experiment: Antiinflammatory activity in Balb/C mouse ear edema model assessed as reduction of TPA-induced IL-1beta production at 0.9 umol/ear by ELISA relative to control; format: functional; set-up: scale not given: the % may be the effect or the level left
In short: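 Acute TPA ear model in male Balb/C mice, killed 6 h after treatment (0.9 μmol/ear topical). 5 mm ear punches were homogenized in 50 mM Tris-HCl pH 7.4/1 mM EDTA with protease inhibitors, then held 15 min on ice with 1% Triton X-100. Spun at 9500g, 4 °C; supernatant assayed by ELISA. Basal untreated-ear levels were subtracted.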

[10] = Cytotoxicity against human NHEK cells assessed as cell viability at <60 uM after 24 hrs by MTS assay; format: cell-based
In short: (§3)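 MTS viability: cells at 50 000/well were preincubated 1 h, then serial half-dilutions of test agent were added. After 24 h incubation, MTS reagent was added for 1 h and absorbance read at 492 nm.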

[11] = Antiinflammatory activity in human NHEK cells assessed as inhibition of TPA/ionomycin-induced extracellular TNF-alpha production at 3 uM incubated for 1 hr prior to TPA/ionomycin challenge measured after 6 hrs by ELISA; format: functional; in short: as §2
[12] = test system: THP-1; experiment: Antiinflammatory activity in human THP1 cells assessed as inhibition of TPA/ionomycin-induced TNF-alpha production at 30 uM incubated 1 hr prior to TPA/ionomycin challenge measured after 24 hrs by ELISA; format: functional; in short: as §1
[13] = Antiinflammatory activity in human NHEK cells assessed as inhibition of TPA/ionomycin-induced extracellular IL-6 production at 30 uM incubated for 1 hr prior to TPA/ionomycin challenge measured after 24 hrs by ELISA; format: functional; in short: as §2
[14] = test system: RAW264.7; experiment: Cytotoxicity against mouse RAW264.7 cells assessed as cell viability at <60 uM after 24 hrs by MTS assay; format: cell-based; conditions: raw264.7, 24 h; in short: as §3
[15] = Cytotoxicity against human NHEK cells assessed as cell viability at 30 uM after 24 hrs by MTS assay; format: cell-based; in short: as §3
[16] = test system: THP-1; experiment: Antiinflammatory activity in human THP1 cells assessed as inhibition of TPA/ionomycin-induced extracellular IL-1beta level at 3 uM incubated 1 hr prior to TPA/ionomycin challenge measured after 24 hrs by ELISA; format: functional; in short: as §1
[17] = test system: THP-1; experiment: Antiinflammatory activity in human THP1 cells assessed as inhibition of TPA/ionomycin-induced intracellular proIL-1beta level at 30 uM incubated 1 hr prior to TPA/ionomycin challenge measured after 24 hrs by ELISA; format: functional; in short: as §1
[18] = test system: neonatal human epidermal keratinocytes (Homo sapiens); experiment: Antiinflammatory activity in human NHEK cells assessed as inhibition of TPA/ionomycin-induced IL-1alpha production at 0.3 to 30 uM incubated for 1 hr prior to TPA/ionomycin challenge measured after 6 to 24 hrs by ELISA
[19] = test system: Mus musculus; experiment: Antiinflammatory activity in Balb/C chronic mouse ear edema model assessed as reduction in TPA-induced flaky appearance in ears at 0.9 umol/ear administered topically, bid from day 7 to day 10 measured every day during compound administration relative to control; format: functional, organism-based
[20] = test system: neonatal human epidermal keratinocytes (Homo sapiens); experiment: Antiinflammatory activity in human NHEK cells assessed as inhibition of TPA/ionomycin-induced extracellular TNF-alpha production at 30 uM incubated for 1 hr prior to TPA/ionomycin challenge measured after 6 to 24 hrs by ELISA
[21] = test system: THP-1; experiment: Antiinflammatory activity in human THP1 cells assessed as inhibition of TPA/ionomycin-induced intracellular IL-1beta level at 30 uM incubated 1 hr prior to TPA/ionomycin challenge measured after 24 hrs by ELISA; format: functional; in short: as §1
[22] = test system: THP-1; experiment: Antiinflammatory activity in human THP1 cells assessed as inhibition of TPA/ionomycin-induced extracellular IL-1beta level at 30 uM incubated 1 hr prior to TPA/ionomycin challenge measured after 24 hrs by ELISA; format: functional; in short: as §1
[23] = test system: THP-1; experiment: Cytotoxicity against human THP1 cells assessed as cell viability at <60 uM after 24 hrs by MTS assay; format: cell-based; conditions: thp-1, 24 h; in short: as §3
[24] = test system: Mus musculus; experiment: Antiinflammatory activity in Balb/C chronic mouse ear edema model assessed as reduction in influx of neutrophils at 0.9 umol/ear administered topically, bid from day 7 to day 10 measured every day during compound administration relative to control; format: functional, organism-based
In short: (§4)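 Chronic TPA ear model in male Balb/C mice: topical dosing at 0.9 μmol/ear in ethanol, twice daily days 7–9 and once on day 10, then euthanasia. 5 mm ear punches were homogenized in 80 mM PBS pH 5.4 with 0.5% HTAB and centrifuged. Supernatant in duplicate was reacted with H2O2 and 18.4 mM tetramethylbenzidine for 3 min at 37 °C. Stopped with sodium acetate pH 3.0; A600 read as neutrophil marker.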

[25] = test system: Mus musculus; experiment: Antiinflammatory activity in Balb/C chronic mouse ear edema model assessed as reduction in TPA-induced redness in ears at 0.9 umol/ear administered topically, bid from day 7 to day 10 measured every day during compound administration relative to control; format: functional, organism-based
[26] = test system: Mus musculus; experiment: Antiinflammatory activity in Balb/C chronic mouse ear edema model assessed as reduction in TPA-induced scaling in ears at 0.9 umol/ear administered topically, bid from day 7 to day 10 measured every day during compound administration relative to control; format: functional, organism-based
[27] = test system: Mus musculus; experiment: Antiinflammatory activity in Balb/C chronic mouse ear edema model assessed as reduction in TPA-induced myeloperoxidase accumulation at 0.9 umol/ear administered topically, bid from day 7 to day 10 measured every day during compound administration relative to control; format: functional; set-up: scale not given: the % may be the effect or the level left; in short: as §4
[28] = test system: THP-1; experiment: Cytotoxicity against human THP1 cells assessed as cell viability at 30 uM after 24 hrs by MTS assay; format: cell-based; conditions: thp-1, 24 h; in short: as §3
[29] = test system: neonatal human epidermal keratinocytes (Homo sapiens); experiment: Antiinflammatory activity in human NHEK cells assessed as inhibition of TPA/ionomycin-induced extracellular TNF-alpha production at 3 uM incubated for 1 hr prior to TPA/ionomycin challenge measured after 24 hrs by ELISA

For `Cc1ccc(S(=O)(=O)/C=C/C#N)cc1`, the inhibition [1] was “Active”, the inhibition [2] was “Active” and the inhibition [3] was “Active”. For the same compound, the inhibition [4] was “Active”.

In the case of `C[C@]1(CCc2ccoc2)[C@H](COC(=O)c2ccccc2)CC[C@@]2(C)C(C(=O)O)=C[C@H](O)C[C@H]12`, the inhibition at 30 µM [5] is reported as 33.2%, the inhibition [6] is reported as “inactive” and the inhibition [7] is reported as “inactive”. For the same compound, the Activity [8] was 41.1%, the Activity [9] was 78% and the Activity [10] was “Non-toxic”. For the same compound, the inhibition at 3 µM [11] was 26.2%, the inhibition at 30 µM [12] was 19.7% and the inhibition at 30 µM [13] was 41.5%. For the same compound, the Activity [14] was “Non-toxic”, the Activity [15] was “Non-toxic” and the inhibition at 3 µM [16] was 18%. The inhibition at 30 µM [17] was 17%, the inhibition [18] was “inactive” and the Activity [19] was “Active”. For the same compound, the inhibition [20] was “inactive”, the inhibition at 30 µM [21] was 15% and the inhibition at 30 µM [22] was 26.3%. The Activity [23] was “Non-toxic”, the Activity [24] was “Active” and the Activity [25] was “Active”. The Activity [26] was “Active”, the Activity [27] was 81.5% and the Activity [28] was “Non-toxic”. For the same compound, the inhibition [29] was “inactive”.

With `CCC(=O)OCC(=O)[C@@]1(OC(=O)CC)[C@@H](C)C[C@H]2[C@@H]3CCC4=CC(=O)C=C[C@]4(C)[C@@]3(F)[C@@H](O)C[C@@]21C` [BETAMETHASONE DIPROPIONATE] the Activity [8] was 54.2% and the Activity [27] was 90%.
